Consider six compounds from article PMC12746516 (Clinical Pharmacology and Therapeutics, 2025).

Test [1] deals with HepG2 cells. The test is described as follows: Cellular respiration assay. Type of test: cell-based. To be noted: HepG2, 1-hour incubation; for decrease in OCR within predicted physiological range (in words): plasma Cmax to liver Cmax. The method in brief: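 HepG2 cells incubated 1 h with test compound (parent compounds or metabolites), then run on a Seahorse XFe96 per the Mito Stress Test Kit protocol. Baseline oxygen consumption rate is expressed as fold change versus 0.2% DMSO vehicle. The physiological range spans predicted plasma Cmax to predicted liver Cmax, from a PBPK model using the liver:blood Kp.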

Test [2] deals with HepG2 cells. The test is described as follows: Oxidative stress assay. Particulars: HepG2, 24-hour incubation; for concentrations with significant increases in ROS: DHE fluorescence vs 0.2% DMSO. In kind it is cell-based. A digest of the protocol:
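Intracellular ROS were read by dihydroethidium fluorescence and expressed as fold change versus 0.2% DMSO vehicle, with troglitazone as positive control. Nominal concentrations covered each compound's predicted plasma and liver Cmax (PBPK). Reported values come from the 24-hour exposure; a 1-hour exposure was also run. Plotted with standard deviation; significance by Kruskal–Wallis test.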

The target in the next test is human BSEP (Homo sapiens, UniProt O95342). The test is described as follows: BSEP inhibition, taurocholate uptake in HEK293 human BSEP vesicles. Type of test: biochemical.
In a further test the test system is GSH in the liver. To be noted: rats, intravenous administration; cited from earlier work.
The test system of the next test is liver GSH. Particulars: mice, intravenous, after a toxic dose of acetaminophen; cited from earlier work.

Where only a bound is given, the exact number is not on record here.

One may read the IC50 as the midpoint of a concentration-inhibition curve. Higher therefore signals weaker potency.

human BSEP, sequence (O95342 whole entry): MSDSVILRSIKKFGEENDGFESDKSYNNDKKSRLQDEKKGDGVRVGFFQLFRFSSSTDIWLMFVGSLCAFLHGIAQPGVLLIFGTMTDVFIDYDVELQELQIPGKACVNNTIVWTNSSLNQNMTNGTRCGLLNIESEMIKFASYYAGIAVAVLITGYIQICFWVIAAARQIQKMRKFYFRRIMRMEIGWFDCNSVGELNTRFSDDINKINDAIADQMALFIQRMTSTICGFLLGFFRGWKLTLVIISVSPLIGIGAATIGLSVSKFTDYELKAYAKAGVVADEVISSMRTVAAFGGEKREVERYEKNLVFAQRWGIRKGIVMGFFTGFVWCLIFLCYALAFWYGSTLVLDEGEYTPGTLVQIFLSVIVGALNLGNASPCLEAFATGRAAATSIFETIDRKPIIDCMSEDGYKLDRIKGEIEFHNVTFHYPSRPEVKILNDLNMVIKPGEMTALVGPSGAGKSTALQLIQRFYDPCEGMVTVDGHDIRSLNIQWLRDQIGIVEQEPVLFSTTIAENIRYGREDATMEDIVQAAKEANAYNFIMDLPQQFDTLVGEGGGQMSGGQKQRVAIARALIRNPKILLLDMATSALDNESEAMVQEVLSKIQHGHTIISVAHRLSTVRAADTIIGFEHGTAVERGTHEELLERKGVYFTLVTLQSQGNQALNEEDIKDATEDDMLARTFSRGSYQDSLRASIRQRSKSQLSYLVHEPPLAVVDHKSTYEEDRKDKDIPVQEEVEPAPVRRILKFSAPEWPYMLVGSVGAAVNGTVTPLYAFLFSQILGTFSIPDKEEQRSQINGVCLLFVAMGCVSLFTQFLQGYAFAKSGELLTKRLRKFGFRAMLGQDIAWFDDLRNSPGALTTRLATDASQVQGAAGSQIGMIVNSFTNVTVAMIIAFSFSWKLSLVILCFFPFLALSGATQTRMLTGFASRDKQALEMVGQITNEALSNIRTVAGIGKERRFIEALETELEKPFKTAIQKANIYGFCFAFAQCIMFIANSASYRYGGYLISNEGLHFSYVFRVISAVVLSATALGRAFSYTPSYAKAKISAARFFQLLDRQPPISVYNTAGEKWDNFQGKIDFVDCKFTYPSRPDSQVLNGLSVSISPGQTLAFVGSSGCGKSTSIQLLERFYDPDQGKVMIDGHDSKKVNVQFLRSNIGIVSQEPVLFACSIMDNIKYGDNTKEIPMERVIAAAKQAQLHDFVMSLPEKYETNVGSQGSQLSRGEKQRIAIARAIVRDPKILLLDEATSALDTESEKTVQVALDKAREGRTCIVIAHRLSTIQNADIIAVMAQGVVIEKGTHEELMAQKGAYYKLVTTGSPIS

Regarding `[2H]C([2H])([2H])C(c1cc(C(C)(C)C)c(NC(=O)c2c[nH]c3ccccc3c2=O)cc1O)(C([2H])([2H])[2H])C([2H])([2H])[2H]` [Deutivacaftor, deutivacaftor], in the test with HepG2 cells [1], the “decrease in OCR at 10 μM” value is ~ 50%. Moreover, the “magnitude of ROS increase compared with another compound (in words)” value with HepG2 cells [2] is recorded as “nearly identical levels of ROS increases at the same concentrations as ivacaftor”.

On to `Cc1nn(C)cc1S(=O)(=O)NC(=O)c1ccc(-n2ccc(OCC(C)(C)C(F)(F)F)n2)nc1N1C[C@@H](C)CC1(C)C` [Elexacaftor, elexacaftor], for which the “decrease in OCR within predicted physiological range (in words)” value in the test with HepG2 cells [1] was “induced a decrease in OCR”. Also, in the test on HepG2 cells [2], the “concentrations with significant increases in ROS” value is 40 µM. This compound returned an IC50 against human BSEP of 37.1 µM.

In the case of `CC(C)(C)c1cc(C(C)(C)C)c(NC(=O)c2c[nH]c3ccccc3c2=O)cc1O` [Ivacaftor, ivacaftor], in the test on HepG2 cells [1], the “decrease in OCR at 10 μM” value is ~ 50% and the “decrease in OCR within predicted physiological range (in words)” value was “induced the most prominent decrease in OCR”. The “magnitude of ROS increase compared with another compound (in words)” value with HepG2 cells [2] was “matched or surpassed that of the positive control, troglitazone”. At human BSEP, this compound came in with an IC50 greater than 100 µM.

As to `CC(C)(C)c1cc(C(C)(C)CO)c(O)cc1NC(=O)c1c[nH]c2ccccc2c1=O` [M1 ivacaftor], in the test with HepG2 cells [1], the “decrease in OCR within predicted physiological range (in words)” value was “did not induce any notable decrease”. For the same compound, the “concentrations with significant increases in ROS” value in the test with HepG2 cells [2] is 100 µM.

For the compound `CC(=O)N[C@@H](CS)C(=O)O` [NAC, n‐acetyl cysteine], the “increase in levels of GSH in the liver” value in the test on GSH in the liver is listed as 50%. Further, in the test on liver GSH, the “recovery of liver GSH compared with untreated values” was 75% and the “recovery of mitochondrial GSH compared with untreated values” is listed as 45%.

`CC(C)(CO)c1cc2cc(NC(=O)C3(c4ccc5c(c4)OC(F)(F)O5)CC3)c(F)cc2n1C[C@@H](O)CO` [Tezacaftor, tezacaftor]: the “decrease in OCR within predicted physiological range (in words)” value with HepG2 cells [1] is given as “did not induce a notable decrease in OCR”. For the same compound, the half-inhibitory concentration (IC50) against human BSEP was greater than 100 µM.
